Entries after “also recorded” stand apart in the source; their conditions may differ.
Experiments:
[1] = Biodistribution in athymic nude mice bearing U87MG glioma xenografts; format: in vivo; conditions: mouse; for tissue to tissue ratio at 0.5 h / tissue to tissue ratio at 2 h: female, athymic nu/nu, iv, total radioactivity; for tissue uptake at 0.5 h / tissue uptake at 2 h: in vivo; for tissue uptake at 0.5 h: 30 min p.i.; for tissue uptake at 2 h: 120 min p.i.
Summary of the method: (§1)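 Female athymic nu/nu mice (4–5 weeks old) received 5 × 10⁶ cells s.c. into both mammary fat pads (MDA-MB-435) or both upper flanks (U87MG) and were used 2–4 weeks later with 0.05–0.4 g tumors. Each got ~2 μCi of HPLC-purified tracer in 0.1 mL saline i.v. via the tail vein. Four mice per time point were killed at 30, 60 and 120 min by pentobarbital overdose. Organs were weighed and γ-counted as %ID/g; T/B values are means ± SD.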

[2] = Biodistribution in athymic nude mice bearing MDA-MB-435 breast cancer xenografts; format: in vivo; conditions: mouse; for tissue to tissue ratio at 2 h: female, athymic nu/nu, tumor and muscle, iv, total radioactivity; for tissue uptake at 0.5 h / tissue uptake at 2 h: in vivo; for tissue uptake at 0.5 h: 30 min p.i.; for tissue uptake at 2 h: 120 min p.i.
Summary of the method: as §1

normal athymic nude mice = test: Metabolism study; format: in vivo
Summary of the method: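 Two normal athymic nude mice per tracer each received 100–120 μCi i.v. via the tail vein. Urine was collected by manual void at 30 and 120 min, mixed with an equal volume of 20% aqueous acetonitrile, centrifuged at 8,000 rpm and filtered (0.20 μ). Feces collected at 2 h were suspended in 2 mL 20% acetonitrile, vortexed and centrifuged.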

tumor-bearing mouse = test: Blocking experiment; format: in vivo, mice
Summary of the method: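 Tumour-bearing nude mice were given ~2 μCi of the 99mTc-labelled tracer i.v. together with ~350 μg (~14 mg/kg) excess unlabelled cyclic RGD dimer. The blocker was dissolved in the dose solution at 1.75 mg/mL and filtered. Four animals were killed at 1 h p.i. by pentobarbital overdose, and organ %ID/g was compared with unblocked animals at the same time point.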

[3] = test system: athymic nude mice bearing U87MG glioma xenografts; test: Biodistribution in athymic nude mice bearing U87MG glioma xenografts; format: in vivo; conditions: over the 2 h study period
Summary of the method: as §1

[4] = kidney uptake, MDA-MB-435 model
[5] = muscle uptake, MDA-MB-435 model
[6] = tumor uptake, MDA-MB-435 breast tumor
[7] = blood uptake (blood clearance), U87MG model

Row | SMILES | tissue to tissue ratio at 0.5 h ([1]; tumor and liver) | tissue to tissue ratio at 2 h ([1]; tumor and liver) | tissue to tissue ratio at 0.5 h ([1]; tumor and whole blood) | tissue to tissue ratio at 2 h ([1]; tumor and whole blood) | tissue uptake at 0.5 h ([1]; kidney uptake, U87MG model) | tissue uptake at 2 h ([1]; kidney uptake, U87MG model) | tissue uptake at 0.5 h ([1]; muscle uptake, U87MG model) | tissue uptake at 2 h ([1]; muscle uptake, U87MG model) | tissue uptake at 0.5 h ([1]; tumor uptake, U87MG glioma) | tissue uptake at 2 h ([1]; tumor uptake, U87MG glioma) | tissue to tissue ratio at 2 h [2] | tissue uptake at 0.5 h [2, 6] | tissue uptake at 2 h [2, 6] | also measured
1 | N=C(N)NCCC[C@@H]1NC(=O)[C@H](CCCCNC(=O)CCOCCOCCOCCOCCNC(=O)CC[C@H](NC(=O)c2ccc(NN)nc2)C(=O)NCCOCCOCCOCCOCCC(=O)NCCCC[C@@H]2NC(=O)[C@@H](Cc3ccccc3)NC(=O)[C@H](CC(=O)O)NC(=O)CNC(=O)[C@H](CCCNC(=N)N)NC2=O)NC(=O)[C@@H](Cc2ccccc2)NC(=O)[C@H](CC(=O)O)NC(=O)CNC1=O [^99mTc-2PEG4-dimer, [^99mTc(HYNIC-2PEG4-dimer)(tricine)(TPPTS)], metal not drawn] | 2.59 ± 0.45 | 3.33 ± 0.64 | 9.63 ± 1.32 | 29.1 ± 8.54 | 20.8 ± 2.32 %ID/g | 10.2 ± 1.37 %ID/g | 2.18 ± 0.37 %ID/g | 1.27 ± 0.2 %ID/g | 11.2 ± 1.96 %ID/g | 8.31 ± 2.31 %ID/g | 6.52 ± 1.72 | 5.2 ± 1.74 %ID/g | 9.77 ± 2.66 %ID/g | tissue uptake at 0.5 h [2, 4]: 14.4 ± 4.09 %ID/g; tissue uptake at 2 h [2, 4]: 13.8 ± 5.36 %ID/g; tissue uptake at 0.5 h ([2]; liver uptake, MDA-MB-435 model): 2.97 ± 0.63 %ID/g; tissue uptake at 2 h ([2]; liver uptake, MDA-MB-435 model): 3.27 ± 1.09 %ID/g; tissue uptake at 0.5 h [2, 5]: 1.76 ± 0.56 %ID/g; tissue uptake at 2 h [2, 5]: 1.51 ± 0.35 %ID/g; metabolic stability during excretion from renal and hepatobiliary routes (normal athymic nude mice; urine and feces over 2 h): high metabolic stability; also recorded: remained intact; also recorded: very high metabolic stability; uptake in the blood and kidneys in the presence of E[c(RGDfK)]2 (tumor-bearing mouse; 60 min p.i., versus without blocking agent): comparable; tumor uptake on co-injection of excess E[c(RGDfK)]2 (tumor-bearing mouse; result in words): partially blocked
2 | N=C(N)NCCC[C@@H]1NC(=O)[C@H](CCCCNC(=O)CCOCCOCCOCCOCCNC(=O)CC[C@H](NC(=O)CCOCCOCCOCCOCCNC(=O)c2ccc(NN)nc2)C(=O)NCCOCCOCCOCCOCCC(=O)NCCCC[C@@H]2NC(=O)[C@@H](Cc3ccccc3)NC(=O)[C@H](CC(=O)O)NC(=O)CNC(=O)[C@H](CCCNC(=N)N)NC2=O)NC(=O)[C@@H](Cc2ccccc2)NC(=O)[C@H](CC(=O)O)NC(=O)CNC1=O [^99mTc-3PEG4-dimer, [^99mTc(HYNIC-3PEG4-dimer)(tricine)(TPPTS)], metal not drawn] | 2.13 ± 0.87 | 3.49 ± 1.64 | 6.72 ± 2.88 | 48.8 ± 18.7 | 17.6 ± 0.73 %ID/g | 9.89 ± 1.2 %ID/g | 1.45 ± 0.2 %ID/g | 1 ± 0.22 %ID/g | 8.17 ± 0.68 %ID/g | 9.74 ± 3.22 %ID/g |  |  |  | tissue uptake at 0.5 h [1, 7]: 1.02 ± 0.22 %ID/g; tissue uptake at 2 h [1, 7]: 0.17 ± 0.02 %ID/g; tissue uptake at 0.5 h ([1]; liver uptake, U87MG model): 3.14 ± 0.18 %ID/g; tissue uptake at 2 h ([1]; liver uptake, U87MG model): 2.92 ± 0.77 %ID/g; tissue uptake at 2 h ([1]; tumor uptake, U87MG glioma, tumor size 0.5 g – 1.6 g or 500 – 1700 mm^3): 4 to 6 %ID/g; tissue uptake at 2 h ([1]; tumor uptake, U87MG glioma, tumor size <0.05 g or <50 mm^3): 2 to 4 %ID/g; glioma uptake relative to ^99mTc-PEG4-monomer [3]: ~3 ×; metabolism during excretion from the hepatobiliary route (normal athymic nude mice; feces at 120 min p.i.): ~ 30%; metabolic stability during excretion from the renal route (normal athymic nude mice; urine at 30 and 120 min p.i.): remained intact
3 | N=C(N)NCCC[C@@H]1NC(=O)[C@H](CCCCNC(=O)CC[C@H](NC(=O)CCOCCOCCOCCOCCNC(=O)c2ccc(NN)nc2)C(=O)NCCCC[C@@H]2NC(=O)[C@@H](Cc3ccccc3)NC(=O)[C@H](CC(=O)O)NC(=O)CNC(=O)[C@H](CCCNC(=N)N)NC2=O)NC(=O)[C@@H](Cc2ccccc2)NC(=O)[C@H](CC(=O)O)NC(=O)CNC1=O [^99mTc-PEG4-dimer, [^99mTc(HYNIC-PEG4-dimer)(tricine)(TPPTS)], metal not drawn, reference compound] |  |  |  |  |  |  |  |  |  |  | 2.91 ± 0.6 | 3.49 ± 0.62 %ID/g | 3.82 ± 0.54 %ID/g | 
